Laboratory results as given in ChEMBL document CHEMBL4257575, “Discovery of Novel Flavonoid Dimers To Reverse Multidrug Resistance Protein 1 (MRP1, ABCC1) Mediated Drug Resistance in Cancers Using a High Throughput Platform with "Click Chemistry"” (J Med Chem, 2018).

Target: Multidrug resistance-associated protein 1 (Homo sapiens, UniProt P33527)
Test: Inhibition of MRP1 in human 2008/MRP1 cells assessed as potentiation of doxorubicin-induced cytotoxicity by measuring cell survival at 2 uM after 5 days by MTS assay relative to control
Assay type: cell-based
Details: 120 h
How it was run: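 2008/MRP1 cells (retroviral human MRP1 transfectant; RPMI 1640, 10% FBS) at 4,000 per well, with 100 nM doxorubicin plus crude, unpurified click products in DMSO: 2 µM in the primary screen, 1 µM in the secondary. Incubated 5 days at 37 °C. MTS/PMS added for 2 h at 37 °C, absorbance read at 490 nm. % survival is relative to wells without DOX or product. Run in triplicate, at least three experiments.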

Multidrug resistance-associated protein 1, sequence (P33527 whole entry): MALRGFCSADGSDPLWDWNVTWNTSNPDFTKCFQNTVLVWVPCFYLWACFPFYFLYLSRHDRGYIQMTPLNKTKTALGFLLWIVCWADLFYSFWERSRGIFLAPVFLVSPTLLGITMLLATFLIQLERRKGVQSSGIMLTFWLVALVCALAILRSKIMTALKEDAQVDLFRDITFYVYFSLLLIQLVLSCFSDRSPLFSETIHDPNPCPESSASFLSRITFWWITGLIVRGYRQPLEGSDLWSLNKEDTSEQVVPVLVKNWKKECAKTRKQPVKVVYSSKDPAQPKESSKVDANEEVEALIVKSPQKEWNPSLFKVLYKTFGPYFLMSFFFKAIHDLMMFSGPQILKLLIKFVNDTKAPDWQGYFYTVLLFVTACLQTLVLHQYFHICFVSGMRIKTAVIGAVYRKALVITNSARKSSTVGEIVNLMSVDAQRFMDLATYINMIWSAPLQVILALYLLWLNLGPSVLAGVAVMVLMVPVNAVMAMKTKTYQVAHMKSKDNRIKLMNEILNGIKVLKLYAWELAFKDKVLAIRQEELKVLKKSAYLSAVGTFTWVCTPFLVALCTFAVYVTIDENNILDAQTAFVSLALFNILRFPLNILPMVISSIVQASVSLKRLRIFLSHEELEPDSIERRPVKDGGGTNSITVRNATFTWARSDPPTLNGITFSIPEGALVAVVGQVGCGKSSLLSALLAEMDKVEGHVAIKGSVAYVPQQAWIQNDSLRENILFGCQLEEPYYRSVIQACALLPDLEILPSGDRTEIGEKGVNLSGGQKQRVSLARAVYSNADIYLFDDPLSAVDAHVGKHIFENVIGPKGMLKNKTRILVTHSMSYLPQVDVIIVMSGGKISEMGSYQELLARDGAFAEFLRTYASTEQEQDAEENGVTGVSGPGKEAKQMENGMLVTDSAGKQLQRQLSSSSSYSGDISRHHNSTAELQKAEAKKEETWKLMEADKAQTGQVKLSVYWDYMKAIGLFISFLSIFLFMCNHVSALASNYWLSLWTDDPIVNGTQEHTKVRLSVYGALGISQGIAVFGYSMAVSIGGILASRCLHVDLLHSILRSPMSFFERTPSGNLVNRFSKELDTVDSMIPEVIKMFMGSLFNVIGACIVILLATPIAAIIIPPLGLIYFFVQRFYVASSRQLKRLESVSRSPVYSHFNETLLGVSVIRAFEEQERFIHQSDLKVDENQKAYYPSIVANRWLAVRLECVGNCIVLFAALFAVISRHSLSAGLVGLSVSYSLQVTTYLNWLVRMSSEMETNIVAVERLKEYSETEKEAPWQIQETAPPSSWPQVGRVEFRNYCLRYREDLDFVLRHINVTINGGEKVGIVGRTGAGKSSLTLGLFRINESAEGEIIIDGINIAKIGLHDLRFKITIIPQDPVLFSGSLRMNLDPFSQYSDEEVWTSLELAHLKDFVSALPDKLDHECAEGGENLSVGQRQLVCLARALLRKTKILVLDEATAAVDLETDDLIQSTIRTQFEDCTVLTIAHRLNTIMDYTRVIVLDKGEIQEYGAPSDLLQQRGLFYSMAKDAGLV

Structure (SMILES)	Survival
O=c1cc(-c2ccc(OCCCc3cn(CCOCCOCCOc4ccc5c(=O)cc(-c6ccccc6)oc5c4)nn3)cc2)oc2cc(F)ccc12	52%
O=c1cc(-c2ccc(OCCOCCOCCn3cc(CN4CCN(Cc5cn(CCOCCOCCOc6ccc(-c7cc(=O)c8ccccc8o7)cc6)nn5)CC4)nn3)cc2)oc2ccccc12	100%
O=C(/C=C/c1ccc(OCCCCc2cn(CCOCCOc3ccc(-c4oc5ccccc5c(=O)c4OCc4ccccc4)cc3)nn2)cc1)c1ccc(F)cc1O	69%
COc1cccc(COc2c(-c3ccc(OCCOCCn4cc(CN(Cc5ccccc5)Cc5cn(CCOCCOc6ccc(-c7oc8ccccc8c(=O)c7OCc7cccc(OC)c7)cc6)nn5)nn4)cc3)oc3ccccc3c2=O)c1	80%
O=Cc1ccc(OCCCCc2cn(CCOCCOCCOc3ccc(-c4cc(=O)c5cc(F)ccc5o4)cc3)nn2)cc1	74%
Cc1ccc(O)c(C(=O)/C=C/c2ccc(OCCCCc3cn(CCOCCOCCOc4ccc5c(=O)cc(-c6ccccc6)oc5c4)nn3)cc2)c1	84%
COc1cccc(COc2c(-c3ccc(OCCCCc4cn(CCOCCOc5ccc6c(=O)cc(-c7ccccc7)oc6c5)nn4)cc3)oc3ccccc3c2=O)c1	56%
O=c1cc(-c2ccc(OCCCc3cn(CCOCCOc4ccc(-c5cc(=O)c6cc(F)ccc6o5)cc4)nn3)cc2)oc2cc(F)ccc12	55%
Cc1ccc(C(=O)/C=C/c2ccc(OCCCCc3cn(CCOc4cccc5c(=O)cc(-c6ccccc6)oc45)nn3)cc2)c(O)c1	75%
O=c1cc(-c2ccc(OCCCc3cn(CCOCCOCCOc4ccc(-c5cc(=O)c6cc(F)ccc6o5)cc4)nn3)cc2)oc2ccc(F)cc12	76%
COc1cccc(COc2c(-c3ccc(OCCOCCn4cc(CN(C)CCN(C)Cc5cn(CCOCCOc6ccc(-c7oc8ccccc8c(=O)c7OCc7cccc(OC)c7)cc6)nn5)nn4)cc3)oc3ccccc3c2=O)c1	64%
O=Cc1ccc(OCCCCc2cn(CCOCCOc3cccc(-c4oc5ccccc5c(=O)c4OCc4ccccc4)c3)nn2)cc1	82%
C#Cc1ccc(C#C)cc1	86%
COc1cccc(COc2c(-c3ccc(OCCOCCn4cc(-c5cccc(-c6cn(CCOCCOc7ccc(-c8oc9ccccc9c(=O)c8OCc8cccc(OC)c8)cc7)nn6)c5)nn4)cc3)oc3ccccc3c2=O)c1	82%
COc1cccc(COc2c(-c3ccc(OCCOCCn4cc(CCCCOc5ccc(/C=C/C(=O)c6ccccc6O)cc5)nn4)cc3)oc3ccccc3c2=O)c1	74%
O=c1cc(-c2ccc(OCCOCCOCCn3cc(CNc4ccccc4)nn3)cc2)oc2ccccc12	88%
O=c1cc(-c2ccccc2)oc2cc(OCCCCc3cn(CCOCCOCCOc4ccc5c(=O)cc(-c6ccccc6)oc5c4)nn3)ccc12	61%
O=c1cc(-c2ccccc2)oc2cc(OCCCCc3cn(CCOc4cccc5c(=O)cc(-c6ccccc6)oc45)nn3)ccc12	60%
O=c1cc(-c2ccc(OCCCc3cn(CCOCCOCCOc4ccc(-c5oc6ccccc6c(=O)c5OCc5ccccc5)cc4)nn3)cc2)oc2ccc(F)cc12	75%
O=C(/C=C/c1ccc(OCCCCc2cn(CCOCCOc3cccc(-c4oc5ccccc5c(=O)c4OCc4ccccc4)c3)nn2)cc1)c1ccccc1O	83%
O=c1c(OCc2ccccc2)c(-c2ccc(OCCOCCOCCn3cc(-c4cccc(-c5cn(CCOCCOCCOc6ccc(-c7oc8ccccc8c(=O)c7OCc7ccccc7)cc6)nn5)c4)nn3)cc2)oc2ccccc12	80%

Structure (SMILES)	Survival
O=c1cc(-c2ccc(OCCOCCOCCn3cc(CCCOc4ccc(-c5cc(=O)c6cc(F)ccc6o5)cc4)nn3)cc2)oc2ccccc12	79%
COc1cccc(COc2c(-c3ccc(OCCCCc4cn(CCOCCOc5cccc(-c6oc7ccccc7c(=O)c6OCc6ccccc6)c5)nn4)cc3)oc3ccccc3c2=O)c1	75%
Cc1ccc(C(=O)/C=C/c2ccc(OCCCCc3cn(CCOCCOc4ccc5c(=O)cc(-c6ccccc6)oc5c4)nn3)cc2)c(O)c1	62%
O=c1cc(-c2ccccc2)oc2cc(OCCOCCn3cc(CCCOc4ccc(-c5cc(=O)c6cc(F)ccc6o5)cc4)nn3)ccc12	111%
Cc1ccc2oc(-c3ccc(OCCOCCOCCn4cc(CCCOc5ccc(-c6cc(=O)c7cc(F)ccc7o6)cc5)nn4)cc3)cc(=O)c2c1	82%
O=C(/C=C/c1ccc(OCCCCc2cn(CCOCCOc3ccc(-c4cc(=O)c5cc(F)ccc5o4)cc3)nn2)cc1)c1ccc(F)cc1O	70%
O=c1cc(-c2ccc(OCCCc3cn(CCOCCOc4ccc(-c5oc6ccccc6c(=O)c5OCc5ccccc5)cc4)nn3)cc2)oc2cc(F)ccc12	60%
C#CCCCOc1ccc(-c2cc(=O)c3ccc(F)cc3o2)cc1	79%
Cc1ccc(O)c(C(=O)/C=C/c2ccc(OCCCCc3cn(CCOCCOCCOc4ccc(-c5cc(=O)c6cc(C)ccc6o5)cc4)nn3)cc2)c1	67%
Cc1ccc(C(=O)/C=C/c2ccc(OCCCCc3cn(CCOCCOc4ccc(-c5cc(=O)c6cc(F)ccc6o5)cc4)nn3)cc2)c(O)c1	71%
CCc1ccc(O)c(C(=O)/C=C/c2ccc(OCCCCc3cn(CCOCCOCCOc4ccc(-c5cc(=O)c6cc(C)ccc6o5)cc4)nn3)cc2)c1	63%
Cc1ccc2oc(-c3ccc(OCCCCc4cn(CCOc5cccc6c(=O)cc(-c7ccccc7)oc56)nn4)cc3)cc(=O)c2c1	75%
Cc1ccc(O)c(C(=O)/C=C/c2ccc(OCCCCc3cn(CCOc4cccc5c(=O)cc(-c6ccccc6)oc45)nn3)cc2)c1	77%
Cc1ccc2oc(-c3ccc(OCCOCCOCCn4cc(CCCCOc5ccc(/C=C/C(=O)c6ccccc6O)cc5)nn4)cc3)cc(=O)c2c1	61%
[N-]=[N+]=NCCOCCOCCOc1ccc2c(=O)cc(-c3ccccc3)oc2c1	90%
CN(CCN(C)Cc1cn(CCOCCOCCOc2ccc(-c3oc4ccccc4c(=O)c3OCc3ccccc3)cc2)nn1)Cc1cn(CCOCCOCCOc2ccc(-c3oc4ccccc4c(=O)c3OCc3ccccc3)cc2)nn1	84%
O=c1cc(-c2ccccc2)oc2cc(OCCOCCn3cc(COCCOc4ccc5c(=O)cc(-c6ccccc6)oc5c4)nn3)ccc12	60%
Cc1ccc2oc(-c3ccc(OCCOCCOCCn4cc(CN(Cc5cn(CCOCCOCCOc6ccc(-c7cc(=O)c8cc(C)ccc8o7)cc6)nn5)Cc5cn(CCOCCOCCOc6ccc(-c7cc(=O)c8cc(C)ccc8o7)cc6)nn5)nn4)cc3)cc(=O)c2c1	71%
O=c1cc(-c2ccccc2)oc2cc(OCCOCCOCCn3cc(CNc4ccccc4)nn3)ccc12	90%
O=c1cc(-c2ccccc2)oc2cc(OCCOCCOCCn3cc(CN(Cc4ccccc4)Cc4cn(CCOCCOCCOc5ccc6c(=O)cc(-c7ccccc7)oc6c5)nn4)nn3)ccc12	74%
CN(CCN(C)Cc1cn(CCOCCOc2ccc(-c3cc(=O)c4cc(F)ccc4o3)cc2)nn1)Cc1cn(CCOCCOc2ccc(-c3cc(=O)c4cc(F)ccc4o3)cc2)nn1	73%

Structure (SMILES)	Survival
O=c1cc(-c2ccccc2)oc2cc(OCCOCCn3cc(-c4ccc(-c5cn(CCOCCOc6ccc7oc(-c8ccccc8)cc(=O)c7c6)nn5)cc4)nn3)ccc12	79%
COc1cccc(COc2c(-c3ccc(OCCCCc4cn(CCOCCOCCOc5ccc(-c6cc(=O)c7ccccc7o6)cc5)nn4)cc3)oc3ccccc3c2=O)c1	58%
Cc1ccc(O)c(C(=O)/C=C/c2ccc(OCCCCc3cn(CCOCCOCCOc4ccc(-c5cc(=O)c6ccccc6o5)cc4)nn3)cc2)c1	70%
COCOc1cc(OCc2ccccc2)c2c(=O)cc(-c3ccc(OCCCc4cn(CCOCCOCCOc5ccc(-c6cc(=O)c7cc(F)ccc7o6)cc5)nn4)cc3)oc2c1	58%
O=C(/C=C/c1ccc(OCCCCc2cn(CCOCCOc3ccc(-c4cc(=O)c5cc(F)ccc5o4)cc3)nn2)cc1)c1ccccc1O	72%
COc1cccc(COc2c(-c3ccc(OCCCCc4cn(CCOCCOc5ccc(-c6oc7ccccc7c(=O)c6OCc6ccccc6)cc5)nn4)cc3)oc3ccccc3c2=O)c1	68%
O=c1cc(-c2ccc(OCCOCCOCCn3cc(COCCOc4ccc5c(=O)cc(-c6ccccc6)oc5c4)nn3)cc2)oc2ccccc12	59%
C#CCCCCOc1ccc(C=O)cc1	86%
O=c1cc(-c2ccccc2)oc2cc(OCCn3cc(-c4cccc(-c5cn(CCOc6ccc7occ(-c8ccccc8)c(=O)c7c6)nn5)c4)nn3)ccc12	90%
Cc1ccc(O)c(C(=O)/C=C/c2ccc(OCCCCc3cn(CCOCCOc4ccc(-c5cc(=O)c6cc(F)ccc6o5)cc4)nn3)cc2)c1	82%
O=C(/C=C/c1ccc(OCCCCc2cn(CCOc3cccc4c(=O)cc(-c5ccccc5)oc34)nn2)cc1)c1ccccc1O	85%
O=c1cc(-c2ccccc2)oc2cc(OCCOCc3cn(CCOCCOc4ccc(-c5cc(=O)c6cc(F)ccc6o5)cc4)nn3)ccc12	54%
O=c1cc(-c2ccccc2)oc2cc(OCCn3cc(CN(Cc4cn(CCOc5ccc6occ(-c7ccccc7)c(=O)c6c5)nn4)Cc4cn(CCOc5ccc6occ(-c7ccccc7)c(=O)c6c5)nn4)nn3)ccc12	87%
O=c1cc(-c2ccc(OCCOCCn3cc(CN(Cc4ccccc4)Cc4cn(CCOCCOc5ccc(-c6cc(=O)c7cc(F)ccc7o6)cc5)nn4)nn3)cc2)oc2ccc(F)cc12	70%
C#CCOCCOc1ccc2c(=O)cc(-c3ccccc3)oc2c1	98%
C#CCCCCOc1ccc(/C=C/C(=O)c2ccccc2O)cc1	102%
CCc1ccc(O)c(C(=O)/C=C/c2ccc(OCCCCc3cn(CCOCCOCCOc4ccc5c(=O)cc(-c6ccccc6)oc5c4)nn3)cc2)c1	79%
Cc1ccc(O)c(C(=O)/C=C/c2ccc(OCCCCc3cn(CCOCCOc4cccc(-c5oc6ccccc6c(=O)c5OCc5ccccc5)c4)nn3)cc2)c1	78%
COc1cccc(COc2c(-c3ccc(OCCOCCn4cc(CN(CCOc5ccc6c(=O)cc(-c7ccccc7)oc6c5)Cc5ccccc5)nn4)cc3)oc3ccccc3c2=O)c1	79%
